SENP1 inh = human SENP1 catalytic domain inhibitors, primary screen, biochemical, FRET, uHTS; Sentrin-specific protease 1 (Homo sapiens), Q9P0U3; recombinant SENP1 catalytic domain, CyPet-SUMO1-YPet FRET cleavage; inhibition, % at 10 µM; 0.21% of 360,000 active;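 active means inhibition at least 30% at 10 µM, raw YFP signal under a set limit, fluorescence ratio 0.5 to 1.5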
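system = hSENP1 catalytic domain, recombinant | reagent = SFCypet-SUMO1-SFYpet substrate at 25 nM | doses = one dose per compound, 10 µM, 0.5% DMSO | incubation = enzyme reaction for 50 min at room temperature, dark | measured by = FRET, CFP and YFP emission | controls = no-enzyme low, enzyme-DMSO high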
SENP7 inh = SENP7 protease inhibitors, primary screen, biochemical, luminescence, uHTS; Sentrin-specific protease 7 (Homo sapiens), Q9BQF6; recombinant SENP7, Z-RLRGG-aminoluciferin luminescence, 40 min; 1.5% of 330,000 active; inhibition, % at 5 µM;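 active means inhibition above about 50% at the single test dose, limit read from the data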
SENP8 block-1 = human SENP8 protease inhibitors, primary screen, biochemical, fluorescence, Nedd8 protein substrate, uHTS | Sentrin-specific protease 8 (Homo sapiens), Q96LD8 | recombinant SENP8 | inhibition, % at 20 µM | 0.64% of 360,000 active; in the data active means inhibition mostly above about 40%, no sharp cut-off; inactive means mostly below about 27%
Target sequence (Q96LD8 whole entry, looked up): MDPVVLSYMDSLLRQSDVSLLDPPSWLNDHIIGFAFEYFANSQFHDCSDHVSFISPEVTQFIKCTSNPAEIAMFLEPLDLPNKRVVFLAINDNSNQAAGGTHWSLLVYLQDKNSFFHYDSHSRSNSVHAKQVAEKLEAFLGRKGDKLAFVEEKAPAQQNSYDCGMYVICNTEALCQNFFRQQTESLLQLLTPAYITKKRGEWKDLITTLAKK
UCH37 inh = inhibitors of human UCH37 deubiquitinase, primary screen, biochemical, Ub-AMC cleavage, fluorescence | Ubiquitin carboxyl-terminal hydrolase isozyme L5 (Homo sapiens), Q9Y5K5 | purified proteasome/UCH37 | inhibition, % (no concentration beside the values) | 0.33% of 330,000 active | AID 588478, 2011;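 active means mean inhibition over replicate wells above about 20%, limit read from the data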
Target sequence (Q9Y5K5 whole entry, looked up): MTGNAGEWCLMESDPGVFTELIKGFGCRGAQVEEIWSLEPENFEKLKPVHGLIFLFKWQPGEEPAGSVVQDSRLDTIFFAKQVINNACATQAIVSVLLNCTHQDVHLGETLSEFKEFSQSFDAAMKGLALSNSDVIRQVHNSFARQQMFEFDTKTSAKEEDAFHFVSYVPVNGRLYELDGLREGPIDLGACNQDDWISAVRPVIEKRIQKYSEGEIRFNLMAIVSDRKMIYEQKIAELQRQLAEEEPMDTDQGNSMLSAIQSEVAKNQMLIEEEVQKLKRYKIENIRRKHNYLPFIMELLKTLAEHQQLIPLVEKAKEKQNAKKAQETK
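Test system – human UCH37 enzyme supplied as purified proteasome complex · Incubation – 30 min preincubation with enzyme, 25 min cleavage at room temperature · Detection – AMC fluorescence from Ub-AMC cleavage, excitation 355 nm, emission 460 nm · Benchmarks – no-proteasome wells (full inhibition) and compound-free wells (no inhibition)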
SENP6 block = SENP6 protease inhibitors, primary screen, biochemical, luminescence, uHTS; Sentrin-specific protease 6 (Homo sapiens), Q9GZR1; Recombinant SENP6 catalytic domain, aminoluciferin luminescence; inhibition, % at 10 µM; 1.8% of 330,000 active;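 active means inhibition above about 50% at the single tested dose, limit read from the data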
SENP8 block-2 = SENP8 protease inhibitors, primary screen, biochemical, luminescence; purified SENP8, Z-RLRGG-aminoluciferin cleavage; inhibition, % at 10 µM; 1.2% of 330,000 active; in the data active means inhibition above about 50%
Of the large screens only hits and unclear results are named; the others gave an inactive call. Sampled rows, rich in hits. Any-hit rate of the full collection: about 2.6%.

COc1cc(/C=C2\C(=O)NN(c3ccccc3)C2=O)cc([N+](=O)[O-])c1O	UCH37 inh 21
C/C(=N/NC(=O)c1cc2ccccc2cc1O)c1ccco1	SENP6 block 74, SENP8 block-2 52 (no result: UCH37 inh)
COc1cc(C=NNc2nncn2N)ccc1OC(C)=O	none (no result: SENP1 inh, SENP7 inh, SENP8 block-1, SENP6 block, SENP8 block-2)
C=CCN1C(=O)C(CC(=O)O)SC1=NN=Cc1ccc(N(CC)CC)cc1 (centres undefined)	none (no result: SENP1 inh, SENP7 inh, SENP8 block-1, SENP6 block, SENP8 block-2)
Cc1ccc(C(=NNc2ncnc3ccccc23)C(=O)O)cc1	none (no result: SENP1 inh, SENP7 inh, SENP8 block-1, SENP6 block, SENP8 block-2)
O=C1c2ccccc2-c2onc3ccc(N4CCCC4)c1c23	SENP8 block-1 80.8 (no result: SENP7 inh, SENP6 block, SENP8 block-2)
O=S(=O)(N=C1C=CC(=NS(=O)(=O)c2ccccc2)c2ccccc21)c1ccccc1	SENP1 inh 60.0, SENP8 block-1 74.4 (no result: SENP7 inh, UCH37 inh, SENP6 block, SENP8 block-2)
CC(C)c1c(C(=O)NN=Cc2cccs2)nnn1-c1nonc1N	none (no result: SENP1 inh, SENP7 inh, SENP8 block-1, SENP6 block, SENP8 block-2)
COc1ccc(-c2noc(-c3ccc(Cl)cc3)n2)cc1	none (no result: SENP1 inh, SENP8 block-1)
O=C1Nc2ccccc2Oc2cc([N+](=O)[O-])ccc21	none
O=C(CNC(=O)c1ccncc1)NN=Cc1ccc(O)cc1O	none (no result: SENP1 inh, SENP7 inh, SENP8 block-1, SENP6 block, SENP8 block-2)
COc1cccc2c1OCCC2=NNC(=O)COc1ccccc1C	none (no result: SENP1 inh, SENP7 inh, SENP8 block-1, SENP6 block, SENP8 block-2)
CCOC(=O)c1sc2nc(C)cc(C)c2c1N	none
Cc1ccccc1NC(=O)CSc1nnc(-c2ccco2)c(-c2ccco2)n1	SENP8 block-1 42
Cc1cccc(C)c1NC(=O)CSc1nnc(-c2ccco2)c(-c2ccco2)n1	SENP8 block-1 60 (no result: UCH37 inh)
CCOC(=O)CN1C(=O)S/C(=C/c2ccc(OC)c([N+](=O)[O-])c2)C1=O	none
CCC(=O)Nc1cccc(-c2nnc(-c3cccc(NC(=O)CC)c3)o2)c1	none
S=C(Nc1ccccc1)c1nc2ccccc2s1	SENP7 inh 67
Cn1c(=O)cc2c3c(c(N4CCCCC4)ccc31)C(=O)c1ccccc1-2	SENP1 inh 32.6
Nc1ccc(N2CCCCCC2)cc1	SENP6 block 52 (no result: SENP1 inh, SENP8 block-1, UCH37 inh)
CC1=NN(c2ccccc2)C(=O)C1=C(C)C	SENP8 block-1 41
Cc1ccc2nc(-c3ccc(NC(=O)CSc4nccc(=O)[nH]4)cc3)sc2c1	SENP7 inh 69, SENP6 block 81 (no result: UCH37 inh)
Cc1ccc(NC(=O)CCC(=O)NN=Cc2coc3ccc(F)cc3c2=O)cc1	none (no result: SENP1 inh, SENP7 inh, SENP8 block-1, SENP6 block, SENP8 block-2)
CC1=NN(c2ccccc2)C(=O)C1N=Nc1ccc(S(N)(=O)=O)cc1 (centres undefined)	SENP8 block-1 52
CCc1ccc(/C=C\C(=O)N2CCc3ccccc3C2)cc1	SENP6 block 61 (no result: UCH37 inh)
N#Cc1ccsc1NC(=O)COC(=O)c1ccc(NC(N)=O)cc1	SENP7 inh 69, SENP8 block-2 73
CCOC(=O)/C(C#N)=C1/C=CN(C)C(C)=N1	UCH37 inh 21
CCOc1ccc2noc3c2c1C(=O)c1ccccc1-3	SENP8 block-1 70.2, SENP6 block 78.9 (no result: UCH37 inh)
CCOc1ccc(N=Cc2ccc([N+](=O)[O-])cc2)c(O)c1	SENP1 inh 39, SENP8 block-1 41 (no result: SENP7 inh, UCH37 inh, SENP6 block, SENP8 block-2)
COC(=O)N=Nc1c(O)n(Cc2ccccc2)c2ccccc12	none
COc1ccc(-c2nc(-c3cccnc3)no2)cc1OC	none
Nc1c(N(CCC2=CCCCC2)C(=O)COc2ccc(F)cc2)c(=O)[nH]c(=O)n1Cc1ccccc1	UCH37 inh 24.2
CCOc1cc(C=Nn2cnnc2)ccc1OC(=O)c1cccc([N+](=O)[O-])c1	none (no result: SENP1 inh, SENP7 inh, SENP8 block-1, SENP6 block, SENP8 block-2)
Cn1cc(Cl)c(C(=O)Nc2nc3ccc([N+](=O)[O-])cc3s2)n1	SENP7 inh 89.6, SENP6 block 65.4, SENP8 block-2 58.0 (no result: UCH37 inh)
Cc1ccc[n+](CC(=O)/C=C2\N(C)c3ccccc3C2(C)C)c1	UCH37 inh 20
CC(=NNC(=O)c1ccc2c(c1)OCO2)c1ccc(NS(C)(=O)=O)cc1	none (no result: SENP1 inh, SENP7 inh, SENP8 block-1, SENP6 block, SENP8 block-2)
O=C1NCCCC1=NNc1ccc(F)cc1	none (no result: SENP1 inh, SENP7 inh, SENP8 block-1, SENP6 block, SENP8 block-2)
CCN(CC)S(=O)(=O)c1ccc(C(=O)Nc2ccc3c(c2)OCCO3)cc1	none

Source: PubChem
